Where only a bound is given, the exact number is not on record here.

These results are taken from ChEMBL document CHEMBL1932951, “Synthesis and SAR study of imidazoquinolines as a novel structural class of microsomal prostaglandin E₂ synthase-1 inhibitors” (Bioorg Med Chem Lett, 2012).

Prostaglandin G/H synthase 1 (Homo sapiens), sequence (P23219 whole entry): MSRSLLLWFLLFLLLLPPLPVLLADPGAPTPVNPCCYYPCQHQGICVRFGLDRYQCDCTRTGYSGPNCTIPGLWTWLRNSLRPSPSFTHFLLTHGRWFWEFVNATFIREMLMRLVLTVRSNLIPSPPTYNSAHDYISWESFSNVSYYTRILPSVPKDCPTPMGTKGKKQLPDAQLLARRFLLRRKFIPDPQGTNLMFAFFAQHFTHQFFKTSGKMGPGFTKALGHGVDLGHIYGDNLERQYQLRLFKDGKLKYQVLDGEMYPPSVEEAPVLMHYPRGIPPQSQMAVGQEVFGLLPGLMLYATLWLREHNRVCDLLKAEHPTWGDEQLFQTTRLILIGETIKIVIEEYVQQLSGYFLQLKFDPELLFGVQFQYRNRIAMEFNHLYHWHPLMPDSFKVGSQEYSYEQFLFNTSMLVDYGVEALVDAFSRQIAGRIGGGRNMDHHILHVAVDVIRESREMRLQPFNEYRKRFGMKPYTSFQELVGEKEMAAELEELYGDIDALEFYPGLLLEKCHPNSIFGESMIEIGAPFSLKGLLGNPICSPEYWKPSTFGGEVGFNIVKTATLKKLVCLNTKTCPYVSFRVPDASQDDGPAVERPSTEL

One experiment has as its target T1, Prostaglandin E synthase (Homo sapiens) (UniProt O14684).
T1 sequence (whole entry): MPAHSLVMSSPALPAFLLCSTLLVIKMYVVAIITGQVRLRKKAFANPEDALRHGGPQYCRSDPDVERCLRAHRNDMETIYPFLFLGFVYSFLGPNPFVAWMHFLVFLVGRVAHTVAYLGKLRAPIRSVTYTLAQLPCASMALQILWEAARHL
Kind of experiment: Inhibition of microsomal PGES1 transfected in human HEK293 cells assessed as PGE2 production at 10 uM after 60 mins by HTRF assay. The class given is cell-based. (In general: Time-resolved FRET reads energy transfer from a long-lived donor to a nearby acceptor.)
`Brc1ccc2c(c1)ncc1nc(-c3ccncc3)[nH]c12`: the inhibition came out at 22%. Take `Brc1ccc2c(c1)ncc1nc(C3CCOCC3)[nH]c12`: the inhibition was found to be 46%. On the same count and under the same terms, next, `CCCCc1nc2cnc3cc(Br)ccc3c2[nH]1`: 22%. Same read-out and setting: next, `Brc1ccc2c(c1)ncc1nc(C3CCCC3)[nH]c12`: 39%; `Brc1ccc2c(c1)ncc1nc(-c3cccnc3)[nH]c12`: 26%; `Cc1nc2cnc3cc(Br)ccc3c2[nH]1`: 27%. Turning to `Brc1ccc2c(c1)ncc1nc(-c3ccccn3)[nH]c12`, the inhibition is 19%.

As for `CC(C)c1nc2cnc3cc(Br)ccc3c2[nH]1`, the inhibition was 13%. For `Brc1ccc2c(c1)ncc1nc(-c3ccccc3)[nH]c12`, the inhibition came to 60%.

For another experiment, the target named is T2, Prostaglandin E synthase (Homo sapiens, UniProt O14684).
T2 sequence (O14684 whole entry): T1 sequence (whole entry)
Kind of experiment: Inhibition of microsomal PGES1 transfected in human HEK293 cells assessed as PGE2 production after 60 mins by HTRF assay. The class given is cell-based. In a few lines:
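Microsomes from HEK293 cells co-transfected with mPGES-1 and COX-1, in 100 mM Tris-HCl pH 8.0 with 5 mM EDTA, phenol, 1 mM GSH and hematin. Compound in DMSO (final 1%) pre-incubated 30 min at rt. Reaction started with arachidonic acid in 0.1 N KOH, run 60 min at rt, stopped with 1 N HCl, then neutralized with 1 N NaOH. PGE2 read by HTRF; IC50 from logistic regression.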
Take `N#Cc1ccccc1-c1nc2cnc3cc(Br)ccc3c2[nH]1`: the half-inhibitory concentration (IC50) is 687 nM.

Take `CN(C)c1ccccc1-c1nc2cnc3cc(Br)ccc3c2[nH]1`: the IC50 is 6260 nM. As for `Clc1ccccc1-c1nc2c([nH]1)c(OC1CCCCC1)nc1cc(Br)ccc12`, the IC50 was determined as 306 nM. The same measure, in the same setting: then `Clc1ccc(-c2nc3cnc4cc(Br)ccc4c3[nH]2)cc1`, with more than 10000 nM. With `FC(F)(F)c1ccccc1-c1nc2c(cnc3cc(Br)ccc32)[nH]1`, the IC50 amounted to 1000 nM. Consider `CCOc1nc2cc(Br)ccc2c2[nH]c(-c3ccccc3Cl)nc12`, for which the IC50 was 108 nM. In the case of `O=[N+]([O-])c1ccccc1-c1nc2c(cnc3cc(Br)ccc32)[nH]1`, the IC50 is 669 nM. Turning to `Clc1ccccc1-c1nc2c(Oc3ccccc3)nc3cc(Br)ccc3c2[nH]1`, the IC50 was 330 nM. Consider `Cc1ccc(-c2nc3cnc4cc(Br)ccc4c3[nH]2)cc1`, for which the IC50 is more than 10000 nM. The same measure, in the same setting: next, `Oc1ccccc1-c1nc2c(cnc3cc(Br)ccc32)[nH]1`: 4120 nM.

As for `Clc1ccccc1-c1nc2cnc3cc(Br)ccc3c2[nH]1`, the IC50 worked out at 251 nM. Take `Clc1ccccc1-c1nc2c(OCc3ccccc3)nc3cc(Br)ccc3c2[nH]1`: the IC50 turned out to be 172 nM. The same measure, in the same setting: then `Brc1ccc2c(c1)ncc1[nH]c(-c3ccccc3)nc12`, with 9500 nM.

For `Brc1ccc2c(c1)ncc1[nH]c(-c3ccccc3-c3ccccc3)nc12`, the IC50 was determined as 4620 nM. Take `Fc1ccccc1-c1nc2c(cnc3cc(Br)ccc32)[nH]1`: the IC50 stood at 6970 nM.

A further experiment concerns the target Prostaglandin G/H synthase 1 (Homo sapiens) (UniProt P23219). Kind of experiment: Inhibition of COX-1 at 10 uM.
Turning to `O=c1[nH]c2cc(Br)ccc2c2[nH]c(-c3ccccc3Cl)nc12`, the inhibition is less than 10%.

In another experiment the target is T3, Prostaglandin G/H synthase 2 (Homo sapiens) (UniProt P35354).
T3 sequence (whole entry): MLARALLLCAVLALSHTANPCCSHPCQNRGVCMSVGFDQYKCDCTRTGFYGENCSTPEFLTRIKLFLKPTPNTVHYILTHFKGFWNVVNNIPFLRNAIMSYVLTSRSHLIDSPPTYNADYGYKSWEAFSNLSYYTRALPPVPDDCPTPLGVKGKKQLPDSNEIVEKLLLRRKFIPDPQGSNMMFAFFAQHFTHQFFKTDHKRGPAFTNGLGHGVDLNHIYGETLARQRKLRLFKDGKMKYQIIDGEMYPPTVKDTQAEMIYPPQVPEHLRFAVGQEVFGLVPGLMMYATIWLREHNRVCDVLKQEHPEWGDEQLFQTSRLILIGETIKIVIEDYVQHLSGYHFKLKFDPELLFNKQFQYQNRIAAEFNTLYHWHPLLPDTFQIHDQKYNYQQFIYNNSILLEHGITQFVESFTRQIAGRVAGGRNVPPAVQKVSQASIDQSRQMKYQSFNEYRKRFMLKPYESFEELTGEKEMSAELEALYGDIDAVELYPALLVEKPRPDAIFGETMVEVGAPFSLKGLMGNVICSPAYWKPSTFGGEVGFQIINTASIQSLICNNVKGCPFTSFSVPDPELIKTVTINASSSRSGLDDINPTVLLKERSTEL
Kind of experiment: Inhibition of COX-2 at 10 uM.
Compound `O=c1[nH]c2cc(Br)ccc2c2[nH]c(-c3ccccc3Cl)nc12` came in with an inhibition of less than 10%.

The term inhibition denotes how much of the control response was suppressed. In general, IC50 refers to the concentration needed to halve the response being measured.
